Kd data for one compound are collected here from PMC3741069 (Biochemistry, 2013).

Changes are numbered by the printed parent chain.

Broadly, the Kd is a measure of binding affinity in units of concentration. Low readings indicate tighter binding, high ones weaker binding.

Holding throughout (assay): spectral perturbation titration
What all share (format): binding

The target in experiment [1] is T1, nitrate reductase (NarB) (Synechococcus elongatus, UniProt P39458, K144Q).
T1 sequence (P39458 15-729 K144Q): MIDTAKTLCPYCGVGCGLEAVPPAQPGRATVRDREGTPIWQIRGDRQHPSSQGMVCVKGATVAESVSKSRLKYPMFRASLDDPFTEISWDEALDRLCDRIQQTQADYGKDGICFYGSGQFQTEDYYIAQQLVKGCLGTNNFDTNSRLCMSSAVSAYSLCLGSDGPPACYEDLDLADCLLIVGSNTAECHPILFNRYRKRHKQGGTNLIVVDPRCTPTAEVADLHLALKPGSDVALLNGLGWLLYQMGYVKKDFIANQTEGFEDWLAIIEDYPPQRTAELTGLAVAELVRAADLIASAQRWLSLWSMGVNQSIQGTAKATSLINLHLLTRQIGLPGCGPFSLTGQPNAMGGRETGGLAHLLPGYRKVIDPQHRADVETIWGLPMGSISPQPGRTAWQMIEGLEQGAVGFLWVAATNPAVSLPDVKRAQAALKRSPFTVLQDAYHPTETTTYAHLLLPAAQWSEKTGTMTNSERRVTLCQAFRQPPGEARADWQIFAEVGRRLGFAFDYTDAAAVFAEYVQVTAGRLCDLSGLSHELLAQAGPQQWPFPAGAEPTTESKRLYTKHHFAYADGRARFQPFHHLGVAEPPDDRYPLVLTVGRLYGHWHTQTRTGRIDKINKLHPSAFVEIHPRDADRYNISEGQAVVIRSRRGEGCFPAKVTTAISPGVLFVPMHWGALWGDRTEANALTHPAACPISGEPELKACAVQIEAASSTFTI
The method in brief:
(§1)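 Single-residue NarB variants were made by site-directed mutagenesis and expressed and purified as for wild type (His6, Co affinity, DEAE, gel filtration). Complex formation with ferredoxin or nitrate was followed by difference absorbance at variant-specific wavelength pairs chosen for signal:noise. The change at saturating nitrate was taken as 100% complex. Kd came from fitting perturbation magnitude against ligand concentration to a single binding isotherm.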

In experiment [2] the target is T2, nitrate reductase (NarB) (Synechococcus elongatus, UniProt P39458, K72Q).
T2 sequence (P39458 15-729 K72Q): T1 sequence (P39458 15-729 K144Q) with K58Q, Q130K
The method in brief: as §1

The target of experiment [3] is T3, nitrate reductase (NarB) (Synechococcus elongatus, UniProt P39458, R84Q).
T3 sequence (P39458 15-729 R84Q): T1 sequence (P39458 15-729 K144Q) with R70Q, Q130K
The method in brief: as §1

For `O=[N+]([O-])O` [nitrate], the Kd on nitrate reductase (NarB) [1] stood at 19 ± 6.8 µM; at nitrate reductase (NarB) [2], 8 ± 2.3 µM; on nitrate reductase (NarB) [3], 5.5 ± 2.2 µM.
